As a reminder, the inhibition is the share of the control response that was lost under treatment. One may read the half-life as how long it takes for the measured level to halve.

We go through 26 compounds from ChEMBL document CHEMBL5380838, “Novel Aryl Sulfonamide Derivatives as NLRP3 Inflammasome Inhibitors for the Potential Treatment of Cancer” (J Med Chem, 2023).

Calls of active or inactive are those of the source. The rule behind the calls is not given here.

Series [1] has as its target NACHT, LRR and PYD domains-containing protein 3 (Mus musculus) (UniProt Q8R4B8). As to the kind of experiment: Inhibition of NLRP3 inflammasome activation in LPS-treated mouse BMDM cells assessed as Bz-ATP-stimulated IL-1beta level at 1 uM incubated for 30 mins followed by Bz-ATP stimulation for 30 mins by ELISA method. The class given is cell-based. Conditions: time 60.0 min. Summed up:
(§1)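 Mouse BMDMs, C57BL/6 bone marrow cells differentiated 7 days with M-CSF 10 ng/mL, seeded 5 × 10^5/well. Primed with LPS 1 µg/mL for 2 h, then compound 1 µM in serum-free medium for 30 min, then Bz-ATP 100 µM for 30 min. Supernatant IL-1β by ELISA in pg/mL and as percent inhibition. Mean ± SEM of three independent experiments in triplicate.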
A general note: In an ELISA, binding on a coated surface is turned into a signal by an enzyme label.

Series [2] shares this target. Kind of series: Inhibition of NLRP3 inflammasome activation in LPS-treated mouse BMDM cells assessed as inhibition of Bz-ATP-stimulated IL-1beta release at 1 uM incubated for 30 mins followed by Bz-ATP stimulation for 30 mins by ELISA method relative to control. The class given is cell-based. To be noted: time 60.0 min. Summed up: as §1
Series [3] has the same target. As to the kind of experiment: Inhibition of NLRP3 inflammasome activation in LPS-treated mouse BMDM cells assessed as inhibition of Bz-ATP-stimulated IL-1beta release at 1 uM incubated for 30 mins followed by Bz-ATP stimulation for 30 mins by ELISA method. The class given is cell-based. To be noted: time 60.0 min. A digest of the protocol: as §1
Series [4] can be described thus: Metabolic stability in human liver microsomes assessed as half life measured per mg protein at 1 uM measured upto 60 mins by LC-MS/MS analysis. Type of series: ADME, Microsome. A digest of the protocol: (§2)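 Pooled human or CD-1 male mouse liver microsomes at 0.5 mg/mL with test compound 1 µM in 50 mM phosphate pH 7.4 and 3 mM MgCl2, preincubated 10 min at 37 °C. Percent parent remaining vs 0 min measured by LC-MS/MS. Cli = k/microsomal conc. × 1000; mean ± SD, n = 2.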

Series [5] can be described thus: Metabolic stability in mouse liver microsomes assessed as half life measured per mg protein at 1 uM measured upto 60 mins by LC-MS/MS analysis. Type of series: ADME, Microsome. Summed up: as §2
(Microsomes from liver hold many membrane-bound enzymes, among them those of drug oxidation.)

The nature of series [6]: Metabolic stability in human liver microsomes assessed as intrinsic clearance measured per mg protein at 1 uM measured upto 60 mins by LC-MS/MS analysis. Type of series: ADME, Microsome. To be noted: read-out: CLH. A digest of the protocol:
as §2

Series [7] is described as follows: Metabolic stability in mouse liver microsomes assessed as intrinsic clearance measured per mg protein at 1 uM measured upto 60 mins by LC-MS/MS analysis. Type of series: ADME, Microsome. To be noted: read-out: CLH. Summed up: as §2

NACHT, LRR and PYD domains-containing protein 3 (Mus musculus), sequence (Q8R4B8 whole entry, the tested form may be a part): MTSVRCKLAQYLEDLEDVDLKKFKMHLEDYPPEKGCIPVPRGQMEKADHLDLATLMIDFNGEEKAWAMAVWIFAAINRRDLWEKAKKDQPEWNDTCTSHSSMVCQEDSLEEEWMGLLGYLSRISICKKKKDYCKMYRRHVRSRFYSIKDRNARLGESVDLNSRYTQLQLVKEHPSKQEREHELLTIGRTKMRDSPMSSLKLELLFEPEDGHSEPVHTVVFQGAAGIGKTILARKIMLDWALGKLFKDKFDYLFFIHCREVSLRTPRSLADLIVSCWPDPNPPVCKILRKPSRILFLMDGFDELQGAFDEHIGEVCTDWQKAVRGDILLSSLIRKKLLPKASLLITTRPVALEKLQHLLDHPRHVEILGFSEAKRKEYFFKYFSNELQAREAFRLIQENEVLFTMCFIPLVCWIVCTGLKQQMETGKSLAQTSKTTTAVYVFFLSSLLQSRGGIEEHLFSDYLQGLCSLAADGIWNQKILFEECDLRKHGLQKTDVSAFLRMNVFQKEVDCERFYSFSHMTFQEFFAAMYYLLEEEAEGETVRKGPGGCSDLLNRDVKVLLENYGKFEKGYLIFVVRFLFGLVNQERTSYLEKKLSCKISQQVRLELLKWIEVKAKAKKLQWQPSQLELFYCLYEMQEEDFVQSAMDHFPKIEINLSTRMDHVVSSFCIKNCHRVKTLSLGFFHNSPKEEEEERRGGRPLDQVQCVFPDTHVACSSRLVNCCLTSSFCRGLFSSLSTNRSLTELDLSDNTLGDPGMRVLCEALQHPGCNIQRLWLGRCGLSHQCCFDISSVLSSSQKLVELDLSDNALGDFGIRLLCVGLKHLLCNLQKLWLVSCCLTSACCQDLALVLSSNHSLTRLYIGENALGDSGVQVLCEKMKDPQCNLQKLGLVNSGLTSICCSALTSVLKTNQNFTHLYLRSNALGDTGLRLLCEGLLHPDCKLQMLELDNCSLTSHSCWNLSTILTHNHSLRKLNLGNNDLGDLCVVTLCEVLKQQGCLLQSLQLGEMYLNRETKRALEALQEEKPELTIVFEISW

`NCCCC[C@H](NS(=O)(=O)c1ccc(N)cc1)C(=O)Nc1c2c(cc3c1CCC3)CCC2`: in series [1], the Activity was 203 pg/mL. Moreover, in series [2], the inhibition is 28.4%. The matching figures for `Nc1ccc(S(=O)(=O)N[C@@H](Cc2ccccc2)C(=O)Nc2c3c(cc4c2CCC4)CCC3)cc1`: 175 pg/mL and 38%. Regarding `Nc1ccc(S(=O)(=O)NCC(=O)Nc2c3c(cc4c2CCC4)CCC3)cc1`, in series [3], the inhibition entry was “inactive”. In series [1], the Activity is 348 pg/mL. For `Nc1ccc(S(=O)(=O)N2CCCC[C@H]2C(=O)Nc2c3c(cc4c2CCC4)CCC3)cc1`, the Activity in series [1] stood at 211 pg/mL. The inhibition in series [2] is 25.4%.

For `O=C(Nc1c2c(cc3c1CCC3)CCC2)[C@H](CNS(=O)(=O)c1ccc([N+](=O)[O-])cc1)c1ccccc1`, the Activity in series [1] stood at 156 pg/mL. Further, in series [2], the inhibition came out at 44.8%. As for `Nc1ccc(S(=O)(=O)N[C@H](Cc2ccccc2)C(=O)Nc2c3c(cc4c2CCC4)CCC3)cc1`, in series [1], the Activity came to 152 pg/mL. Further, the inhibition in series [2] came to 46.4%. With `O=C(Nc1c2c(cc3c1CCC3)CCC2)[C@H](Cc1ccc(O)cc1)NS(=O)(=O)c1ccc([N+](=O)[O-])cc1`, the inhibition in series [2] came out at 34.7%. Turning to `O=C(CCNS(=O)(=O)c1ccc([N+](=O)[O-])cc1)Nc1c2c(cc3c1CCC3)CCC2`, the Activity in series [1] worked out at 180 pg/mL. For the same compound, the inhibition in series [2] came to 36.5%. In the case of `CC(C)[C@H](NS(=O)(=O)c1ccc(N)cc1)C(=O)Nc1c2c(cc3c1CCC3)CCC2`, the inhibition in series [2] came to 50.2%. As to `O=C(Nc1c2c(cc3c1CCC3)CCC2)[C@@H]1Cc2ccccc2CN1S(=O)(=O)c1ccc([N+](=O)[O-])cc1`, in series [1], the Activity turned out to be 131 pg/mL. Moreover, the inhibition in series [2] was found to be 53.7%. As for `Nc1ccc(S(=O)(=O)NCCC(=O)Nc2c3c(cc4c2CCC4)CCC3)cc1`, the Activity in series [1] amounted to 220 pg/mL. In series [2], the inhibition was 22.3%. Taken in the same sequence, the figures for `Nc1ccc(S(=O)(=O)N[C@H](C(=O)Nc2c3c(cc4c2CCC4)CCC3)c2ccccc2)cc1` were 237 pg/mL and 16.1%. As for `C[C@H](NS(=O)(=O)c1ccc([N+](=O)[O-])cc1)C(=O)Nc1c2c(cc3c1CCC3)CCC2`, the inhibition entry in series [3] was “inactive”. In series [1], the Activity was determined as 349 pg/mL. As for `CCOc1ccc2ccc(=O)oc2c1`, the figures for the half-life at 1 µM in series [4] and in series [5] were 8.3 min and 3.3 min, respectively. For the same compound, the microsomal CLint at 1 µM in series [6] worked out at 168 µL/min/mg; in series [7], 422 µL/min/mg. As for `O=C(Nc1c2c(cc3c1CCC3)CCC2)[C@@H](Cc1ccccc1)NS(=O)(=O)c1ccc([N+](=O)[O-])cc1`, in series [1], the Activity was 143 pg/mL. Further, the inhibition in series [2] is 49.5%. Taken in the same sequence, the figures for `CC(C)C[C@H](NS(=O)(=O)c1ccc([N+](=O)[O-])cc1)C(=O)Nc1c2c(cc3c1CCC3)CCC2` were 131 pg/mL and 53.9%. As for `CC(C)C[C@H](NS(=O)(=O)c1ccc(N)cc1)C(=O)Nc1c2c(cc3c1CCC3)CCC2`, the Activity in series [1] amounted to 194 pg/mL. For the same compound, the inhibition in series [2] was 31.5%. The matching figures for `O=C(Nc1c2c(cc3c1CCC3)CCC2)[C@H](Cc1ccccc1)NS(=O)(=O)c1ccc([N+](=O)[O-])cc1`: 227 pg/mL and 19.8%.

In the case of `CC(C)[C@@H](NS(=O)(=O)c1ccc(N)cc1)C(=O)Nc1c2c(cc3c1CCC3)CCC2`, in series [2], the inhibition is 25.1%. Consider `O=C(Nc1c2c(cc3c1CCC3)CCC2)[C@@H]1CCCCN1S(=O)(=O)c1ccc([N+](=O)[O-])cc1`, for which the Activity in series [1] was determined as 135 pg/mL. Moreover, the inhibition in series [2] is 52.4%. Turning to `CC(C)NCC(O)COc1cccc2ccccc12` (stereo not given) [PROPRANOLOL], the results for the half-life at 1 µM in series [4] and in series [5] were 47 min and 7.3 min, respectively.

With `O=C(Nc1c2c(cc3c1CCC3)CCC2)[C@@H]1CCCN1S(=O)(=O)c1ccc([N+](=O)[O-])cc1`, the Activity in series [1] was 210 pg/mL. In series [2], the inhibition came out at 25.7%. Taken in the same sequence, the figures for `Nc1ccc(S(=O)(=O)N2CCC[C@H]2C(=O)Nc2c3c(cc4c2CCC4)CCC3)cc1` were 165 pg/mL and 41.6%.

With `C[C@H](NS(=O)(=O)c1ccc(N)cc1)C(=O)Nc1c2c(cc3c1CCC3)CCC2`, the inhibition in series [2] amounted to 17.3%. `NCCCC[C@H](NS(=O)(=O)c1ccc([N+](=O)[O-])cc1)C(=O)Nc1c2c(cc3c1CCC3)CCC2`: the Activity in series [1] turned out to be 149 pg/mL. For the same compound, the inhibition in series [2] was found to be 47.5%. In the case of `O=C(CNS(=O)(=O)c1ccc([N+](=O)[O-])cc1)Nc1c2c(cc3c1CCC3)CCC2`, the inhibition result in series [3] is “inactive”. Moreover, in series [1], the Activity came out at 344 pg/mL.
